Test results from PMC4201344 (ACS Chemical Biology, 2014).
Changes are numbered by the printed parent chain. Entries after “also recorded” stand apart in the source; their conditions may differ.

What was measured:
GluClβ T6′S, R40A = GluClβ T6′S, R40A (Caenorhabditis elegans, UniProt Q17328, R66A/T283S); assay: two-electrode voltage clamp, Xenopus laevis oocytes; assay type: cell-based, C. elegans; settings: glutamate
[1] = tested on: GluClβ T6′S, Y206TAG F2–Phe (3,5-F2–Phe); assay: two-electrode voltage clamp, Xenopus laevis oocytes, nonsense suppression; assay type: cell-based, C. elegans; settings: glutamate
GluClβ T13′S = GluClβ T13′S (Caenorhabditis elegans, UniProt Q17328, T290S); assay: two-electrode voltage clamp, Xenopus laevis oocytes; assay type: cell-based, C. elegans; settings: glutamate
In short: (§1)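 C. elegans GluClβ (mammalian codon-optimised) in pGEMhe, mutated by QuikChange; T7 mRNA. […] Voltage clamp at −60 mV in Ca-free ND96, pH 7.5. […] Peak currents taken from baseline, normalised, averaged per concentration, and fit to Hill equation (EC50, nH).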

GluClβ T13′A = target: T1, GluClβ T13′A (Caenorhabditis elegans, UniProt Q17328, T290A); assay: two-electrode voltage clamp, Xenopus laevis oocytes; assay type: cell-based, C. elegans; settings: glutamate
T1 sequence (Q17328 23-434 T290A): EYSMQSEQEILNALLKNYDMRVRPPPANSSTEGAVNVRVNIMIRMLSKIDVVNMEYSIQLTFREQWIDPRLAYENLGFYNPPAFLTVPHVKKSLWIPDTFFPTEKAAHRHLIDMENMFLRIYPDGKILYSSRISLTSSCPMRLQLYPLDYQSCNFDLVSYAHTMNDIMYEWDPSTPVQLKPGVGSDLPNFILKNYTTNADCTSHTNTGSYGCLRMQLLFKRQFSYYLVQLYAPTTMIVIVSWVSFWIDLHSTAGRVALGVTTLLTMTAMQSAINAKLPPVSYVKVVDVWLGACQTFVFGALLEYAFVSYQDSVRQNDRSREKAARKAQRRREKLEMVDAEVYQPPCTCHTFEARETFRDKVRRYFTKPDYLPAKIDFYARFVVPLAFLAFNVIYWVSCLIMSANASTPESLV

[2] = tested on: GluClβ T6′S, Y206TAG CN–Phe; assay: two-electrode voltage clamp, Xenopus laevis oocytes, nonsense suppression; assay type: cell-based, C. elegans; settings: glutamate
GluClβ T6′S, Y206TAG Phe = target: T2, GluClβ T6′S, Y206TAG Phe (Caenorhabditis elegans, UniProt Q17328, T283S/Y232F); assay: two-electrode voltage clamp, Xenopus laevis oocytes, nonsense suppression; assay type: cell-based, C. elegans; settings: glutamate
T2 sequence (Q17328 23-434 Y232F/T283S): T1 sequence (Q17328 23-434 T290A) with Y210F, T261S, A268T
In short: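 Site-specific TAG codon, read by 74mer THG73 tRNA ligated to dCA-acylated amino acid; NVOC removed by 5 min xenon-lamp irradiation just before injection. Oocytes coinjected with 37.5 ng mRNA plus ~1 μg/μL tRNA at 48 and 24 h pre-recording; unacylated 76mer tRNA served as read-through control.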

GluClβ AG-2′,-1′PA = GluClβ AG-2′,-1′PA (Caenorhabditis elegans, UniProt Q17328, A275P/G276A); assay: two-electrode voltage clamp, Xenopus laevis oocytes; assay type: cell-based, C. elegans; settings: glutamate
GluClβ T6′S, Y156F = GluClβ T6′S, Y156F (Caenorhabditis elegans, UniProt Q17328, T283S/Y182F); assay: as above; assay type: cell-based, C. elegans; settings: glutamate
GluClα T2′A = settings: otherwise glutamate-insensitive channel; cited from earlier work
GluClβ A20′T = target: T3, GluClβ A20′T (Caenorhabditis elegans, UniProt Q17328, A297T); assay: two-electrode voltage clamp, Xenopus laevis oocytes; assay type: cell-based, C. elegans; settings: glutamate
T3 sequence (Q17328 23-434 A297T): T1 sequence (Q17328 23-434 T290A) with A268T, A275T

GluClβ A2′S = target: T4, GluClβ A2′S (Caenorhabditis elegans, UniProt Q17328, A279S); assay: as above; assay type: cell-based, C. elegans; settings: glutamate
T4 sequence (Q17328 23-434 A279S): T1 sequence (Q17328 23-434 T290A) with A257S, A268T

GluClβ A2′T = GluClβ A2′T (Caenorhabditis elegans, UniProt Q17328, A279T); assay: two-electrode voltage clamp, Xenopus laevis oocytes; assay type: cell-based, C. elegans; settings: glutamate
In short: as §1

Chain of GluClβ A2′T (Q17328 23-434 A279T): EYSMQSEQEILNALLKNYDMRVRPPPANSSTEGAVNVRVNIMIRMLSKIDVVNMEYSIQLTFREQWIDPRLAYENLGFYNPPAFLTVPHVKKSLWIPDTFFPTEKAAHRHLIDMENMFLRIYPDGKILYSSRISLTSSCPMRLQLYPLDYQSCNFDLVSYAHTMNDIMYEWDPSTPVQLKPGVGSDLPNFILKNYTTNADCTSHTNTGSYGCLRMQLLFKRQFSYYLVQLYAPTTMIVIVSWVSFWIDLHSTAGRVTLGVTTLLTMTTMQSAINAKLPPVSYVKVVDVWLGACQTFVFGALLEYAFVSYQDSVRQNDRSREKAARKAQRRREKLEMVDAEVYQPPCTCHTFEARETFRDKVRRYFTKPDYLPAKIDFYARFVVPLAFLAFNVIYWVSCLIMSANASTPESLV
Chain of GluClβ T6′S, Y156F (Q17328 23-434 Y182F/T283S): as the sequence (Q17328 23-434 A279T) above, with Y160F, T257A, T261S counted along it
Chain of GluClβ T6′S, R40A (Q17328 23-434 R66A/T283S): as the sequence (Q17328 23-434 A279T) above, with R44A, T257A, T261S counted along it
Chain of GluClβ T13′S (Q17328 23-434 T290S): as the sequence (Q17328 23-434 A279T) above, with T257A, T268S counted along it
Chain of GluClβ AG-2′,-1′PA (Q17328 23-434 A275P/G276A): as the sequence (Q17328 23-434 A279T) above, with A253P, G254A, T257A counted along it

N[C@@H](CCC(=O)O)C(=O)O [glutamate]
EC50 (GluClβ T6′S, R40A): 1100 ± 100 µM
Hill (GluClβ T6′S, R40A): 2.1 ± 0.1
Imax [1]: 0.1–0.6 μA
EC50 ([1]; no plateau at highest concentration 100 mM): > 100000 µM
EC50 (GluClβ T13′S): not functional; also recorded: no response
EC50 (GluClβ T13′A): 38 ± 1 µM
Hill (GluClβ T13′A): 2.8 ± 0.1
Imax (GluClβ T13′A): 0.1–6 μA
EC50 [2]: 19000 ± 1000 µM
Hill [2]: 2.8 ± 0.2
Imax [2]: 0.8–6 μA
EC50 (GluClβ T6′S, Y206TAG Phe): 160 ± 10 µM
Hill (GluClβ T6′S, Y206TAG Phe): 3.0 ± 0.2
Imax (GluClβ T6′S, Y206TAG Phe): 0.07–0.30 μA
Imax (GluClβ AG-2′,-1′PA): 12–66 μA
EC50 (GluClβ T6′S, Y156F): 6400 ± 400 µM
Hill (GluClβ T6′S, Y156F): 1.6 ± 0.1
glutamate sensitivity (GluClα T2′A): restore glutamate sensitivity
EC50 (GluClβ A20′T): 110 ± 20 µM
Hill (GluClβ A20′T): 1.7 ± 0.1
Imax (GluClβ A20′T): 0.5–48 μA
EC50 (GluClβ A2′S): 630 ± 10 µM
Hill (GluClβ A2′S): 2.0 ± 0.1
Imax (GluClβ A2′S): 0.6–6 μA
EC50 (GluClβ A2′T): abolished glutamate-induced currents; also recorded: no response
